Screens from PubChem BioAssay.
This is one part of a sample in which hits are shown more often than they occur.
Ec RNAP inh: blocks E. coli RNA polymerase transcription. AID 559. P0A8V2. fluorescence transcription assay. inhibition, %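 (tested at 10 µM)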. 0.2% of 62,000 active; in the data active means inhibition above about 20%;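 further: 0% = enzyme without compound and 100% = no enzyme blank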
tolC growth inh: E. coli tolC mutant growth inhibition. growth inhibition, % at 10 µM (by protocol). AID 573. E. coli BW25113 tolC mutant growth, OD615. 2.2% of 65,000 active;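 active means growth inhibition at or above a cutoff equal to the mean over every tested compound plus 3 SD, cut at about 60% in these data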;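 further: growth measured after 20 h incubation at 37 °C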
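Test system: E. coli BW25113 ΔtolC::kan bacteria; incubation: 37 °C, 20 h exposure; medium: LB broth supplemented with 50 µg/mL kanamycin; read-out basis: percent growth inhibition; signal: A615 absorbance measurement; compound: 10 µM final, single dose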
BAP1 block: blocks human BAP1 ubiquitin-AMC hydrolysis | 0.48% of 72,000 active | recombinant BAP1, Ub-AMC hydrolysis fluorescence kinetic; active compounds read low | calls only at 20 µM;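 active means activity remaining at or below 50% of control, provided the compound also passes the data quality filters; inactive means the rest, including low values that fail the filters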;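 further: 100% = DMSO wells rate and 0% = substrate alone blank rate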
Target sequence (Q92560 whole entry, looked up): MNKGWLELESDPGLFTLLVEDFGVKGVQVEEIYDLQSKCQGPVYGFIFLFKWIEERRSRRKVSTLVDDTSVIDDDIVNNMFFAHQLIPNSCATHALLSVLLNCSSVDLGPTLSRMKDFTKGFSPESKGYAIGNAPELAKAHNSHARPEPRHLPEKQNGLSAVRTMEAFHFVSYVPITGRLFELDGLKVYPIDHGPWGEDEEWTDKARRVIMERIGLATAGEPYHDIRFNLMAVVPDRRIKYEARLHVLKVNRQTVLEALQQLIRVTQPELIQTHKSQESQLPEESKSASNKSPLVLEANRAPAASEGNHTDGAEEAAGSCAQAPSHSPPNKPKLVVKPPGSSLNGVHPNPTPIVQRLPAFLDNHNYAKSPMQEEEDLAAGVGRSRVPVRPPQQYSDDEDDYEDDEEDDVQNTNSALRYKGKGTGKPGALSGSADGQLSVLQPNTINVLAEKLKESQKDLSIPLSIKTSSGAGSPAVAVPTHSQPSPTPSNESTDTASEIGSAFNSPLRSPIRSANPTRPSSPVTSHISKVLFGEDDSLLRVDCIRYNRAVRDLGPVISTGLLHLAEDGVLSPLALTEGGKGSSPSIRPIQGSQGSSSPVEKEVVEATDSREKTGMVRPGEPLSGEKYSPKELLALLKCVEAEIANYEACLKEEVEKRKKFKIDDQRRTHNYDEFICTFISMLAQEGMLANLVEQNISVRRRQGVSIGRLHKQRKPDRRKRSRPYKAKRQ
AP complement: orthogonal test for alternative complement pathway inhibitors; Human serum alternative complement pathway, LPS-coated ELISA, C3 deposition; tested in compound mixtures; inhibition, % at 5 µM; 0.08% of 62,000 active;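 active means inhibition above 30% in each of the two pooled mixtures holding the compound, so the lower value exceeds 30%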;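 further: 0% = serum in Mg-EGTA without compound and 100% = EDTA serum blank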
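Test system – human serum alternative complement pathway, C3 deposition on LPS-coated wells · Buffer or medium – diluted human serum in Mg2+-EGTA GVB++ · Compound dosing – 5 µM each compound, pools of ten, 50 µM per pool · Schedule – 1 h serum-compound exposure at 37 °C · Measured by – Anti-C3 ELISA, OD 450 nm · Read-out basis – percent inhibition of C3 deposition onto LPS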
MMP-13 inhibitor: inhibitors of human MMP13; MMP-13 fTHP FRET cleavage, Mca fluorescence; P45452; inhibition, % at 4 µM; 0.07% of 65,000 active;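 active means inhibition above the mean of compound-free control plate wells plus 3 SD, cut at about 14% in these data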;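 further: 0% = DMSO wells and 100% = wells with reference MMP-13 inhibitor after basal subtraction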
E coli WT exp: blocks growth of wild type E. coli BW25113; growth inhibition, % at 100 µM; AID 710; OD600 absorbance; 0.15% of 98,000 active;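 active means growth inhibition above about 50% at one test dose, limit read from the data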;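 further: growth measured after 20 h incubation at 37 °C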
* = called active by the depositor; i = inactive; x = no result shown; + = active, no number.

SMILES | Ec RNAP inh | tolC growth inh | BAP1 block | AP complement | MMP-13 inhibitor | E coli WT exp
Cc1cccc(NC(=O)c2cc3ccccc3o2)c1 | 12 | 16 | i | -2 | -15 | 11
O=C(Nc1ccccc1[N+](=O)[O-])c1cccc(S(=O)(=O)N2CCc3ccccc32)c1 | x | x | i | x | x | x
CCCCN(CC)S(=O)(=O)c1ccc(C(=O)Nc2nnc(-c3cccs3)o2)cc1 | 4 | 99* | i | 5 | 2 | -1
COc1ccc(S(=O)(=O)CC(O)CN2CCCC2=O)cc1 (centres undefined) | x | x | x | x | x | -5
Cc1cc(Nc2cccc(F)c2)nc(-c2ccccc2O)n1 | x | -15 | i | 7 | -7 | -6
CCC(c1nnnn1Cc1ccco1)N1CCN(c2cc(Cl)ccc2C)CC1 (centres undefined) | x | 43 | i | -4 | -2 | -10
CC(CCOC(=O)CN1CCCCC1)CCc1ccccc1 (centres undefined) | x | x | i | x | x | x
COc1ccc(NC(=O)N(C2CCCCC2)C(C)c2ccco2)c(OC)c1 (centres undefined) | -10 | 69* | i | -8 | 5 | -17
O=S(=O)(Nc1ccc(-c2nc3ccccc3o2)cc1)c1ccccc1 | 1 | 93* | i | -6 | -9 | 0
COc1ccc(OC)c(S(=O)(=O)N2CCN(c3c(C)cccc3C)CC2)c1 | 11 | 65* | i | 13 | 6 | -8
Cc1ccc(C2CC(C(F)(F)F)n3nc(C(=O)N4CCN(c5ccccc5)CC4)c(Cl)c3N2)cc1 (centres undefined) | x | x | i | x | x | x
CCOc1ccc(NCc2nnc(SCC(=O)Nc3cc(C)on3)n2-c2ccccc2OC)cc1 | 9 | -7 | i | 2 | 3 | -3
COc1ccc(-c2nnc(NC(=O)c3ccccc3C)o2)cc1 | 5 | 100* | i | 10 | 1 | x
COc1cc(Cc2cnc(N)nc2N)cc(OC)c1OC | 9 | 97* | i | 9 | 4 | 100*
Clc1ccc2oc(-c3ccccn3)nc2c1 | 9 | -4 | i | 38* | -20 | 4
CSCSC1=C(C#N)C(c2ccc(Cl)cc2)C(C(C)=O)=C(C)N1 (centres undefined) | 9 | 96* | i | 3 | -2 | -19
CCCOc1ccccc1Cn1c(=O)oc2ccc(C)cc21 | 2 | 73* | i | -2 | 10 | 2
CCN(CC)CCCN1C(=O)C(=O)/C(=C(/O)c2ccc3c(c2)OCCO3)C1c1ccc(C)o1 (centres undefined) | -1 | -7 | + | 5 | -2 | x
CCn1c(SC)nnc1-c1sc2cc(Cl)ccc2c1Cl | 11 | 77* | i | -6 | -1 | -7
Cc1cc(=O)[nH]c(-n2nc(C)cc2C)n1 | x | 75* | i | 3 | 0 | 57*
COc1cccc(C(=O)Nc2nnc(-c3cccs3)o2)c1 | 6 | 69* | i | 24 | 1 | 80*
Cc1ccccc1NC(=O)C(c1ccc([N+](=O)[O-])cc1)N1CCOCC1 (centres undefined) | x | x | i | x | x | x
Oc1ccc(N=CC=Cc2cccc(Br)c2)cc1-c1nc2ccccc2o1 | x | x | i | x | x | x
COc1ccc(C(=O)N2CCCCC2)cc1S(=O)(=O)Nc1cccc(Br)c1 | x | x | i | x | x | x
CCCOc1ccccc1NC(=O)c1c(-c2ccccc2)noc1C | 5 | 72* | i | 9 | -4 | 5
SMILES | Ec RNAP inh | tolC growth inh | BAP1 block | AP complement | MMP-13 inhibitor | E coli WT exp
O=C(Nc1nccs1)c1ccc2c(c1)C(=O)N(c1ccc(Sc3ccc([N+](=O)[O-])cc3)cc1)C2=O | x | x | i | x | x | x
O=C(Nc1nc(-c2ccccc2)c(C(=O)c2ccccc2)s1)c1cccc([N+](=O)[O-])c1 | x | x | i | x | x | x
Cc1nn(Cc2ccc(C(=O)N3c4ccc(F)cc4CCC3C)o2)c(C)c1Br (centres undefined) | 6 | 96* | i | 12 | 2 | -5
Cc1ccc(-c2noc(CCCc3ccccc3)n2)cc1 | x | x | x | x | x | 7
Cc1ccc2c(c1)[nH]c1c(N3CCN(Cc4ccccc4)CC3)ncnc12 | 3 | 100* | x | -15 | -20 | -7
Cc1ccc(C(=O)NCCn2cc(SCC(=O)Nc3cc(C)on3)c3ccccc32)cc1 | 3 | 19 | i | 32* | 0 | -17
CCCn1c2c(c(O)c(C(=O)Nc3nccs3)c1=O)CCCC2 | 7 | 17 | i | 2 | 0 | -12
Cc1cc(N2CCCCC2)nc(SCc2ccc(C#N)cc2)n1 | 7 | 78* | i | 11 | -8 | 0
Nc1nc(CN2CCN(c3cccc(Cl)c3)CC2)nc(N2CCCc3ccccc32)n1 | 6 | 100* | i | 3 | 1 | -6
O=C(NC1CCCCC1)c1sc(=S)n2c1[nH]c(=O)c1ccccc12 | 1 | 100* | i | 11 | 4 | -11
COc1ccc([N+](=O)[O-])cc1NC(=O)c1ccccc1Cl | x | x | i | x | x | x
CCc1ccc2oc(-c3cccc(NC(=O)c4ccccc4F)c3)nc2c1 | x | x | i | x | x | x
Cc1ccc(-c2noc(CCC(=O)N3CCCc4ccccc43)n2)cc1 | 7 | 92* | i | 5 | 2 | 3
O=C(O)c1ccccc1C(=O)Nc1ccc2c(c1)OCCO2 | x | x | i | x | x | x
COc1ccc2nc(NC(=O)c3ccccc3F)sc2c1 | x | x | i | x | x | x
CC(C)(C)C1CCC2(CC1)C(C#N)=C(SCC(=O)Nc1ccccc1)NC(=O)C2C#N (centres undefined) | -6 | 16 | x | x | 2 | 2
CCCCCCCCCCCCC/C=C/C(O)C(N)CO (centres undefined) | x | x | + | x | x | x
O=C(NCC1CCCO1)c1ccc2c(=O)n(CC3CCCO3)c(=S)[nH]c2c1 (centres undefined) | x | x | x | x | x | 5
Cc1nc(N2CCC(C)CC2)c2oc3ccccc3c2n1 | 2 | x | x | 13 | -2 | -2
CCc1ccc(S(=O)(=O)N(C(=O)c2cccc([N+](=O)[O-])c2)c2ccc3oc(C)c(C(C)=O)c3c2)cc1 | x | x | i | x | x | x
C=CCN(CC=C)S(=O)(=O)c1ccc2nc(NC(=O)C(C)C)sc2c1 | 4 | 100* | i | 16 | 0 | 5
CCc1nnc(NC(=O)c2ccc(S(=O)(=O)N(CC)Cc3ccccc3)cc2)o1 | -7 | 100* | i | 12 | 0 | 2
Cc1ccc(S(=O)(=O)NCCSc2nnnn2-c2cc(C)ccc2C)cc1 | 12 | 68* | i | -14 | -1 | -11
CN(Cc1ccccc1)S(=O)(=O)c1ccc(NS(C)(=O)=O)cc1 | 5 | 29 | i | 16 | 1 | 1
C1CCC(c2nn3c(-c4n[nH]c5c4CCC5)nnc3s2)CC1 | 4 | 39 | x | 11 | -4 | 9
N#Cc1nc(-c2ccc(OCc3ccccc3)cc2)oc1NCCCn1ccnc1 | 2 | 100* | i | 0 | -53 | 5
COc1ccccc1-c1nnc(NC(=O)c2ccc(S(=O)(=O)N(C)Cc3ccccc3)cc2)o1 | 10 | 95* | i | 6 | 0 | -13
O=C(Nc1cnn(Cc2ccc(Cl)cc2Cl)c1)c1noc2c1CCCC2 | 9 | 71* | i | -1 | 1 | -6
CCOC(=O)c1c(NCC2CCCO2)c2ccccc2[nH]c1=O (centres undefined) | x | x | x | x | x | 5
CCN1CCN(S(=O)(=O)c2cc(OC)ccc2OC)CC1 | 7 | -3 | i | 0 | 1 | 5
